The source made the active and inactive calls. The rule behind the calls is not given here.
Columns and labels:
Gamma-secretase [1] = experiment: Inhibition of gamma secretase in human H4 cells overexpressing human APP assessed as reduction in amyloid beta-42 secretion after 22 hrs; type: cell-based
Procedure, shortened: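 Human neuroglioma H4 cells overexpressing human APP were seeded at 30,000 cells/well in IMDM with 10% FCS and […] hygromycin B, then held 2 h at 37 °C, 5% CO2. Test agents were given as a ten-point 1:1 serial dilution in IMDM without FCS, with final Me2SO 0.4%, for 22 h. Secreted Aβ42 in the supernatant was measured by bead ECL sandwich (biotin-6E10 capture, ruthenylated BAP15 detection, 3 h RT). IC50 was taken from the dose-response curve.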

Cytochrome P450 2D6 = Cytochrome P450 2D6 (Homo sapiens, UniProt P10635); experiment: Inhibition of CYP2D6; type: ADME
Cytochrome P450 3A4 = Cytochrome P450 3A4 (Homo sapiens, UniProt P08684); experiment: Inhibition of CYP3A4; type: ADME
Mus musculus [2] = experiment: Antialzheimer activity in transgenic mouse overexpressing APP Swedish FAD mutant assessed as reduction in amyloid beta-42 level in brain at 30 mg/kg, po; type: functional, organism-based; parameters: dose 30 mg/kg
Procedure, shortened: (§1)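 Transgenic mice about 3 months old, overexpressing APP-Swe under the mouse Thy-1 promoter, were dosed orally. Brains were taken 4 h later and homogenized in 1% DEA. Brain Aβ42 was quantified by LP ECL, and brain compound exposure was measured by LC–MS/MS.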

[3] = Oral bioavailability in transgenic mouse overexpressing APP Swedish FAD mutant at 7.2 mg/kg; type: ADME, organism-based; conditions: in vivo
Procedure, shortened: (§2)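 Mouse pharmacokinetics used an iv dose of 0.7 mg/kg and a po dose of 7.2 mg/kg. Compound levels in plasma and brain were determined by LC–MS/MS over 0–24 h.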

[4] = Plasma clearance in transgenic mouse overexpressing APP Swedish FAD mutant at 7.2 mg/kg, po and 0.7 mg/kg, iv; type: ADME, organism-based; procedure, shortened: as §2
[5] = Volume of distribution at steady state in transgenic mouse overexpressing APP Swedish FAD mutant at 7.2 mg/kg, po and 0.7 mg/kg, iv; type: ADME, organism-based; conditions: in vivo, read-out: Vdss; procedure, shortened: as §2
[6] = Half life in transgenic mouse overexpressing APP Swedish FAD mutant at 7.2 mg/kg, po and 0.7 mg/kg, iv; type: ADME, organism-based; conditions: in vivo; procedure, shortened: as §2
[7] = Ratio of drug level in brain to plasma in transgenic mouse overexpressing APP Swedish FAD mutant at 7.2 mg/kg, po and 0.7 mg/kg, iv; type: ADME, organism-based; conditions: read-out: BPR; procedure, shortened: as §2
Mus musculus [8] = experiment: Antialzheimer activity in po dosed transgenic mouse overexpressing APP Swedish FAD mutant assessed as reduction in amyloid beta-42 level in brain measured after 4 hrs; type: functional; procedure, shortened: as §1
[9] = molecular target: Inosine-5'-monophosphate dehydrogenase 2 (Homo sapiens, UniProt P12268); experiment: Inhibition of IMPDH2
Gamma-secretase [10] = experiment: Inhibition of gamma secretase in human H4 cells overexpressing human APP assessed as reduction in amyloid beta-40 secretion after 22 hrs; type: cell-based
Procedure, shortened: (§3)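 Human H4 neuroglioma cells overexpressing human APP were plated at 30,000 cells/well in IMDM with 10% FCS and […] hygromycin B, and incubated 2 h at 37 °C, 5% CO2. Compounds were added as a ten-point 1:1 serial dilution series in FCS-free IMDM, with final Me2SO 0.4%, for 22 h at 37 °C. The culture supernatant was then assayed.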

Gamma-secretase [11] = experiment: Modulation of gamma secretase in human H4 cells overexpressing human APP assessed as increase in amyloid beta-38 secretion after 22 hrs; type: cell-based; procedure, shortened: as §3
[12] = molecular target: Gamma-secretase (Homo sapiens) (UniProt Q96BI3+Q9NZ42+Q8WW43+P49768+Q92542+P49810); experiment: Modulation of gamma secretase in human H4 cells overexpressing human APP assessed as effect on total amyloid beta up to 20 uM after 22 hrs; type: cell-based; procedure, shortened: as §3
[13] = Modulation of gamma secretase in cell-based assay assessed as change in notch protein level up to 25 uM
[14] = Inhibition of gamma secretase in rat primary neurons assessed as reduction in amyloid beta-42 secretion
Mus musculus [15] = experiment: Antialzheimer activity in transgenic mouse overexpressing APP Swedish FAD mutant assessed as reduction in amyloid beta-42 level in brain at 100 mg/kg, po; type: functional; procedure, shortened: as §1
Mus musculus [16] = experiment: Antialzheimer activity in transgenic mouse overexpressing APP Swedish FAD mutant assessed as reduction in amyloid beta-42 level in brain at 150 mg/kg, po after 4 hrs; type: functional; parameters: scale not given: the % may be the effect or the level left; procedure, shortened: as §1
Mus musculus [17] = experiment: Antialzheimer activity in transgenic mouse overexpressing APP Swedish FAD mutant assessed as reduction in amyloid beta-42 level in brain at 150 mg/kg, po after 7 hrs; type: functional; parameters: scale not given: the % may be the effect or the level left
Procedure, shortened: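 Oral dosing was given to APP-Swe transgenic mice (Thy-1 promoter) about 3 months old. Brain homogenates in 1% DEA were analysed by LP ECL for Aβ42.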

[18] = Fraction unbound in transgenic mouse overexpressing APP Swedish FAD mutant; type: ADME, organism-based; conditions: in vivo
Mus musculus [19] = experiment: Antialzheimer activity in transgenic mouse overexpressing APP Swedish FAD mutant assessed as reduction in amyloid beta-42 level in brain at 100 mg/kg, po after 4 hrs; type: functional, organism-based; parameters: dose 100 mg/kg; procedure, shortened: as §1

Chain of Cytochrome P450 3A4 (P08684 whole entry): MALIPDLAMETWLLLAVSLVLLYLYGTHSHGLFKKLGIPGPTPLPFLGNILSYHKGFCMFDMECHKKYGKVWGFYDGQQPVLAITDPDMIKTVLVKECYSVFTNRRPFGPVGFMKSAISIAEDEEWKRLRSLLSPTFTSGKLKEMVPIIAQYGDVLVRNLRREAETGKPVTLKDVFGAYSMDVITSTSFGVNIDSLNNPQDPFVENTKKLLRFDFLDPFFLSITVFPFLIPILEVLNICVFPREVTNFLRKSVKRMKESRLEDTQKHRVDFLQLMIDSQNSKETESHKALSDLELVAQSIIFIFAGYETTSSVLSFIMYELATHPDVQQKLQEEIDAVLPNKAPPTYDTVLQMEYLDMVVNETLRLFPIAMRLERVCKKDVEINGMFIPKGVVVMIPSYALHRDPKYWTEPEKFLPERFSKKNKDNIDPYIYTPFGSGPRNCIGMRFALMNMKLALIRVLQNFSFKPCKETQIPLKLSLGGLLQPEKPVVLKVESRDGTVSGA
Chain of Cytochrome P450 2D6 (P10635 whole entry): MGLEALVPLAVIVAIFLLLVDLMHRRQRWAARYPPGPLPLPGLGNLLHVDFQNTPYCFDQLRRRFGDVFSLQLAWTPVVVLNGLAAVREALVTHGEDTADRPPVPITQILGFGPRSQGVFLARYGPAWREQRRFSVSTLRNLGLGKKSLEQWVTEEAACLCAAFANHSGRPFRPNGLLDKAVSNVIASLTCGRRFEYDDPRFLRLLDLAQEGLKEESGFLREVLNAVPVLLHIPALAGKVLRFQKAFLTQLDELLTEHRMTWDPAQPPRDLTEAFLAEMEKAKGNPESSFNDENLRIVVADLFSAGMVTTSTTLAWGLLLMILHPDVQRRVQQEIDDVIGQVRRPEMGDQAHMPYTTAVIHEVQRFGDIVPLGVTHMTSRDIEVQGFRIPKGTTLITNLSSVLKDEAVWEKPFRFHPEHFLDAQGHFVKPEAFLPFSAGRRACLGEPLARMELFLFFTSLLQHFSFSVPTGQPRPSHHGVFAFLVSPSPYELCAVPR

Row | Compound | IC50 (Gamma-secretase [1]) [nM] | IC50 (Cytochrome P450 2D6) [nM] | other results
1 | COc1cc(Nc2nc3c(s2)CCCC3c2ccccc2)ccc1-c1nc(C)no1 (stereo not drawn) | 3430 | < 500 | 
2 | Cc1cn(-c2ccc(Nc3nc4c(s3)CCCC4c3ccccc3)cc2C(F)(F)F)cn1 (stereo not drawn) | > 1250 | < 500 | 
3 | Cc1cn(-c2ccc(Nc3nc4c(s3)CCCC4c3ccccc3)cc2Cl)cn1 (stereo not drawn) | 675 | < 200 | 
4 | Cc1ncc(-c2ccc(Nc3nc4c(s3)CCCC4c3ccccc3)cc2)o1 (stereo not drawn) | 133 | < 500 | 
5 | Cc1cn(-c2ccc(Nc3nc4c(s3)CCCC4c3ccccc3)cc2C)cn1 (stereo not drawn) | 733 | < 500 | 
6 | COc1ccc(Br)cc1-c1csc(Nc2ccc(-n3ccnc3)cc2)n1 | > 5000 | < 500 | IC50 (Cytochrome P450 3A4): < 200 nM
7 | COc1cc(Nc2nc3c(s2)CCCC3c2ccccc2)ccc1-c1nnc(C)o1 (stereo not drawn) | 999 | < 500 | 
8 | COc1cc(Nc2nc3c(s2)CCCC3c2ccccc2)ccc1C#N (stereo not drawn) | 3360 | < 500 | 
9 | COc1cc(Nc2nc3c(s2)CCCC3c2ccccc2)ccc1-c1sc(C)nc1C (stereo not drawn) | 212 | < 500 | 
10 | COc1ccc(Br)cc1-c1csc(Nc2ccc(-n3cnc(C)c3)c(OC)c2)n1 | 898 | < 500 | IC50 (Cytochrome P450 3A4): 2200 nM
11 | COc1cc(Nc2ncc(C(O)c3ccc(Cl)cc3)s2)ccc1-n1cnc(C)c1 (stereo not drawn) | 339 | < 500 | 
12 | Cc1cn(-c2ccc(Nc3nc4c(s3)CCCC4c3ccccc3)cc2F)cn1 (stereo not drawn) | 52 | < 500 | 
13 | COc1ccc(Br)cc1-c1csc(Nc2ccc(-n3cnc(C)c3)cc2)n1 | 880 | < 500 | IC50 (Cytochrome P450 3A4): 1200 nM
14 | COc1cc(Nc2nc3c(s2)CCCC3c2ccccc2)ccc1-n1cnc(C)c1 (stereo not drawn) | 44 | < 200 | Activity (Mus musculus [2]): Active; bioavailability [3]: 25%; clearance [4]: 18.3 mL/min/kg; Vd [5]: 4.6 L/kg; half-life [6]: 2.5 h; Kp [7]: 0.4; ED50 (Mus musculus [8]): 40 mg/kg
15 | Cc1nc(C)c(-c2ccc(Nc3nc4c(s3)CCCC4c3ccccc3)cc2)o1 (stereo not drawn) | 127 | < 500 | 
16 | COc1cc(Nc2nc(C)c(Cc3cccc(Cl)c3)s2)ccc1-c1cnco1 | 815 | < 500 | IC50 [9]: 400 nM; IC50 (Gamma-secretase [10]): 3700 nM; EC50 (Gamma-secretase [11]): 1500 nM; Activity [12]: inactive; Activity [13]: inactive
17 | COc1ccc(Br)cc1-c1csc(Nc2ccc(-n3ccnc3)c(OC)c2)n1 | 789 | < 500 | IC50 (Cytochrome P450 3A4): < 200 nM

Row | Compound | IC50 (Gamma-secretase [1]) [nM] | IC50 (Cytochrome P450 2D6) [nM] | other results
18 | COc1cc(/C=C2\CCCN([C@@H](C)c3ccc(F)cc3)C2=O)ccc1-n1cnc(C)c1 |  |  | IC50 [14]: 42 nM
19 | c1ccc(C2CCCc3sc(Nc4ccc(-c5ccncc5)cc4)nc32)cc1 (stereo not drawn) | 319 | < 500 | Activity (Mus musculus [15]): inactive
20 | COc1cc(Nc2nc(C)c(Cc3cccc(Cl)c3)s2)ccc1-n1cnc(C)c1 | 214 | < 500 | Activity (Mus musculus [16]): 47%; Activity (Mus musculus [17]): 22%; Fu [18]: < 0.1%
21 | Cc1cn(-c2ccc(Nc3nc4c(s3)CCCC4c3ccccc3)cc2C#N)cn1 (stereo not drawn) | 123 | < 200 | 
22 | Cc1ncc(C)c(-c2ccc(Nc3nc4c(s3)CCCC4c3ccccc3)cc2)n1 (stereo not drawn) | 2870 | < 500 | 
23 | COc1cc(Nc2nc3c(s2)CCCC3c2ccccc2)ccc1-c1cnc(C)o1 (stereo not drawn) | 86 | < 500 | Activity (Mus musculus [15]): 47%
24 | Cc1cn(-c2ccc(Nc3nc4c(s3)CCCC4c3ccccc3)cc2)cn1 (stereo not drawn) | 133 | < 500 | 
25 | COc1cc(N(Cc2ccccc2)c2nc(C)c(Cc3ccc(Cl)cc3)s2)ccc1-n1cnc(C)c1 | > 40000 | < 500 | 
26 | COc1cc(Nc2nc(C(C)(C)c3ccc(Cl)cc3)cs2)ccc1-n1cnc(C)c1 | 136 | < 500 | 
27 | COc1cc(Nc2nc3c(s2)CCCC3c2ccccc2)ccc1-c1cnn(C)c1 (stereo not drawn) | 244 | < 500 | Activity (Mus musculus [19]): inactive
28 | Cc1nsc(-c2ccc(Nc3nc4c(s3)CCCC4c3ccccc3)cc2)n1 (stereo not drawn) | 651 | < 500 | 
29 | c1ccc(C2CCCc3sc(Nc4ccc(-n5cncn5)cc4)nc32)cc1 (stereo not drawn) | 5550 | < 500 | 
30 | Cc1cn(-c2ccc(Nc3nc4c(s3)CCCC4c3ccccc3)cc2O)cn1 (stereo not drawn) | 209 | < 500 | 
31 | Cc1cc(-c2ccc(Nc3nc4c(s3)CCCC4c3ccccc3)cc2)nc(C)n1 (stereo not drawn) | 483 | < 500 | 
32 | c1ccc(C2CCCc3sc(Nc4ccc(-c5ccnnc5)cc4)nc32)cc1 (stereo not drawn) | 376 | < 500 | 
33 | COc1cc(Nc2nc3c(s2)CCCC3c2ccccc2)ccc1-c1cnc(C)s1 (stereo not drawn) | 252 | < 500 | Activity (Mus musculus [15]): inactive

— ChEMBL document CHEMBL1914401, “Aminothiazoles as γ-secretase modulators” (Bioorg Med Chem Lett, 2011)
